From PubChem
m-calpain inh = inhibitors of pig calpain II; purified calpain II, fluorogenic peptide substrate, 30 min; inhibition, % at 16 µM; hit rate 0.37% among 220,000;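 active = inhibition above about 50%, limit read from the data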
RanGTP-Impb inh = inhibitors of RanGTP-importin-beta interaction, primary screen, biochemical, FRET, CFP-Ran, YFP-importin-beta, homogeneous; cell-free CFP-Ran/YFP-importin-beta FRET ratio; inhibition, % (no concentration beside the values); hit rate 1.1% among 300,000;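 active = more than half of the replicate wells show a fall in the fluorescence ratio signal beyond about 16%, limit read from the data, passing the limit was not always enough; inconclusive = exactly half of the replicate wells pass the set limit; inactive = fewer than half of replicates pass the limit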;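 note: 0% = DMSO wells and 100% = Ran loaded with GDP instead of GTP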
FAS TE block = inhibitors of human fatty acid synthase thioesterase domain; P49327; recombinant FAS-TE, OMFH fluorogenic substrate, fluorescence endpoint; inhibition, % at 15 µM; hit rate 0.67% among 360,000;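 active = compounds whose normalised, plate-corrected inhibition of enzyme fluorescence in the single-dose primary screen is 50% or more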;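 note: 0% = DMSO with enzyme and 100% = substrate without enzyme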
Runt-CBFb FRET = Runt domain-CBFb interaction inhibition; Q01196+Q13951; Cerulean-Runt/Venus-CBFb FRET ratio 530/480, 1 h; inhibition, % at 20 µM; hit rate 0.46% among 220,000; AID 1496;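 active = inhibition over about 50% at 20 µM in the single-dose screen, limit read from the data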;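 note: 0% = DMSO wells and 100% = excess unlabeled CBFb competitor control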
Target sequence (Q01196 whole entry, looked up, the tested form may be a part): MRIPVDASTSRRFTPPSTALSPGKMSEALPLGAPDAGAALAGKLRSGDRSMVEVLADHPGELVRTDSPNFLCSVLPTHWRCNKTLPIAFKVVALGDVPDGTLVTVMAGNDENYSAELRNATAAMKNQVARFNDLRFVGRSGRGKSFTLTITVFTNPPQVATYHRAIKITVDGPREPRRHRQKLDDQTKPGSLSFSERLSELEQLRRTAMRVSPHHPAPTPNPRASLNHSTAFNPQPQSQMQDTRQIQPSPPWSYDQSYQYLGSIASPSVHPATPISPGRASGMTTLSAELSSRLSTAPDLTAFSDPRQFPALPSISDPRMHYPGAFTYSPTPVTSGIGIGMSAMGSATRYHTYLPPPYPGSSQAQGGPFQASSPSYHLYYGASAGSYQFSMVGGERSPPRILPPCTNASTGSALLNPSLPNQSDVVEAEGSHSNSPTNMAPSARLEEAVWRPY
Target sequence (Q13951 whole entry, looked up, the tested form may be a part): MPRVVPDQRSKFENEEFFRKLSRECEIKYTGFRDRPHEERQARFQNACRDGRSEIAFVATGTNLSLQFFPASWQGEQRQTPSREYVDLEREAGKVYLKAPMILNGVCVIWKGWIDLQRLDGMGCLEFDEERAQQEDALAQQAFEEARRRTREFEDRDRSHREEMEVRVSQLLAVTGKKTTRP
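test system = Cerulean-Runt domain fusion protein, energy donor | probe or stimulus = Venus-CBFb binding partner, 100 nM | incubation = two 1 h room-temperature incubations shielded from light | detection = fluorescence energy transfer, 422 nm excitation, 530/480 nm emission | measure = loss of energy transfer signal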
Runt-SMMHC FRET = inhibitors of human RUNX1 Runt domain binding to CBFb-SMMHC; Q01196+Q13951; Cerulean-Runt/Venus-CBFb-SMMHC FRET ratio 530/480, 1 h; inhibition, % at 20 µM; hit rate 0.74% among 220,000; AID 1434;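 active = mean inhibition across duplicate retests at 20 µM reaching about 50%, limit read from the data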;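 note: 0% = DMSO wells and 100% = wells with excess untagged CBFb-SMMHC; inhibitors lower the FRET ratio by blocking Runt binding to CBFb-SMMHC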
RUNX1 CBFb TR = inhibitors of human RUNX1 Runt domain binding to CBFb; shares compounds with Runt-CBFb FRET; TR-FRET RUNX1 Runt domain-CBFb binding; inhibition, % at 20 µM; hit rate 20% among 480; AID 1502; in the data active = inhibition above about 40%
* marks the source's active call; other numbers are inactive results. Rows were chosen to be rich in hits. Some 2.1% of all compounds tested hit in one or more screens of this group.

How did CC(=O)c1ccc(NC(=O)c2noc(C(C)C)c2[N+](=O)[O-])cc1 do in these assays?
m-calpain inh: 95*; RanGTP-Impb inh: -1; FAS TE block: 0; Runt-CBFb FRET: 0; Runt-SMMHC FRET: 0

What do the screens show for `CCOC(=O)c1c[nH]c2ccc3ccccc3c2c1=O`?
RanGTP-Impb inh: 1; FAS TE block: -3

What do the screens show for `CN(C)c1oc(/C=C/c2ccccc2)nc1C#N`?
m-calpain inh: -135; RanGTP-Impb inh: 11; FAS TE block: 4; Runt-CBFb FRET: 63*; Runt-SMMHC FRET: 122*; RUNX1 CBFb TR: -34

How did C[C@@H]1CCCCO[C@H](CN(C)Cc2ccc(Cl)c(Cl)c2)[C@H](C)CN([C@@H](C)CO)C(=O)c2cc(NC(=O)Nc3ccc(F)cc3)ccc2O1 do in these assays?
FAS TE block: 29

How did CCCCC(=O)NNC(=S)NC(=O)c1ccc([N+](=O)[O-])cc1 do in these assays?
m-calpain inh: -15; RanGTP-Impb inh: 3; FAS TE block: 6; Runt-CBFb FRET: 54*; Runt-SMMHC FRET: 22; RUNX1 CBFb TR: -20

How did Cc1ccc2nc(N3CCN(CCO)CC3)nc(-c3ccccc3)c2c1 do in these assays?
RanGTP-Impb inh: inconclusive; FAS TE block: -5

Results for O=C(NNC1=C(C(=O)C(F)(F)F)CCC1)c1ccc(Cl)cc1 ?
m-calpain inh: -21; RanGTP-Impb inh: -4; FAS TE block: 14; Runt-CBFb FRET: 77*; Runt-SMMHC FRET: 3; RUNX1 CBFb TR: -32

Results for CCCCc1c(C)c(C#N)c2nc3ccccc3n2c1Nc1c(C)n(C)n(-c2ccccc2)c1=O ?
m-calpain inh: -58; RanGTP-Impb inh: 21*; FAS TE block: 8; Runt-CBFb FRET: 53*; Runt-SMMHC FRET: 65*; RUNX1 CBFb TR: -4

Results for COc1cc(C(=O)N(Cc2ccccc2)c2cccc(C)c2)ccc1OC(F)F ?
RanGTP-Impb inh: -3; FAS TE block: 20

How did COc1ccc(CCn2c(N)c(C(=O)NCc3ccco3)c3nc4ccccc4nc32)cc1 do in these assays?
m-calpain inh: -491; RanGTP-Impb inh: 58*; FAS TE block: 25; Runt-CBFb FRET: 58*; Runt-SMMHC FRET: 79*; RUNX1 CBFb TR: 26

Results for N#CCc1cnc2ccccc2n1 ?
m-calpain inh: 6; RanGTP-Impb inh: 29*; FAS TE block: -5; Runt-CBFb FRET: 1; Runt-SMMHC FRET: -5

How did COC(=O)c1oc2c(c1C)C(=O)CC(C)(C)C2 do in these assays?
m-calpain inh: 17; RanGTP-Impb inh: 4; FAS TE block: -7; Runt-CBFb FRET: -1; Runt-SMMHC FRET: -2

Results for CCNC(=S)N1CCc2cc(OC)c(OC)cc2C1COc1ccc(OC)cc1 (stereo unspecified) ?
m-calpain inh: -14; RanGTP-Impb inh: 1; FAS TE block: 16; Runt-CBFb FRET: -5; Runt-SMMHC FRET: 1

Results for COc1cccc(C2C(C(=O)Nc3nc4ccccc4s3)=C(C)NC3=C2C(=O)CC(C)(C)C3)c1OC (stereo unspecified) ?
m-calpain inh: -211; RanGTP-Impb inh: 69*; FAS TE block: 10; Runt-CBFb FRET: 54*; Runt-SMMHC FRET: 82*; RUNX1 CBFb TR: 6

What do the screens show for `COc1ccc(CCN(C)C(=O)CCNS(=O)(=O)c2ccccc2C(F)(F)F)cc1OC`?
FAS TE block: -9

What do the screens show for `CNC(=O)c1c(NC(=O)c2ccc(S(=O)(=O)N3CCCC3)cc2)sc2c1CCN(C(C)C)C2`?
RanGTP-Impb inh: 13

What do the screens show for `CN(C)S(=O)(=O)c1ccc(S(=O)(=O)Nc2ccc3c(c2)oc2ccccc23)cc1`?
m-calpain inh: 21; RanGTP-Impb inh: 1; FAS TE block: 39; Runt-CBFb FRET: -3; Runt-SMMHC FRET: 1

Results for CCOC(=O)c1c(NC(=S)Nc2ccc(Cl)cc2)sc2c1CCN(C)C2 ?
m-calpain inh: -21; FAS TE block: -14; Runt-CBFb FRET: 98*; Runt-SMMHC FRET: 164*

How did O=C(/C=C/c1cccc([N+](=O)[O-])c1)NCc1ccccc1 do in these assays?
m-calpain inh: 6; RanGTP-Impb inh: 11; FAS TE block: 44; Runt-CBFb FRET: -2; Runt-SMMHC FRET: 1

How did COC(=O)c1ccc(C(=O)OC)c(NC(=S)N2CCCCC2C)c1 (stereo unspecified) do in these assays?
m-calpain inh: 22; RanGTP-Impb inh: inconclusive; FAS TE block: 0; Runt-CBFb FRET: 72*; Runt-SMMHC FRET: 87*; RUNX1 CBFb TR: 67*

Results for CCN1CCN(C(=O)C(C)Sc2nnc3nc(C)cc(C)n23)CC1 (stereo unspecified) ?
FAS TE block: -8
